Activity calls are given as the source filed them.

In general, Emax refers to the greatest response seen or fitted, relative to the assay's reference. Usually Ki stands for the dissociation constant of the complex between target and ligand, obtained from inhibition or displacement. Read a low Ki as higher affinity. By EC50 is commonly meant the concentration that produces a half-maximal response. Broadly, the ED50 is the dose that gives a 50% effect, or the effect in half of the subjects.

Experiment [1] deals with Mu-type opioid receptor (Rattus norvegicus) (UniProt P33535). The experiment in a line: Agonist activity at rat MOR expressed in rat C6 cells assessed as stimulation of [35S]GTPgammaS binding at 10 uM after 1 hr by liquid scintillation counting analysis relative to DAMGO. In kind it is functional, cell-based.
Mu-type opioid receptor (Rattus norvegicus), sequence (P33535 whole entry): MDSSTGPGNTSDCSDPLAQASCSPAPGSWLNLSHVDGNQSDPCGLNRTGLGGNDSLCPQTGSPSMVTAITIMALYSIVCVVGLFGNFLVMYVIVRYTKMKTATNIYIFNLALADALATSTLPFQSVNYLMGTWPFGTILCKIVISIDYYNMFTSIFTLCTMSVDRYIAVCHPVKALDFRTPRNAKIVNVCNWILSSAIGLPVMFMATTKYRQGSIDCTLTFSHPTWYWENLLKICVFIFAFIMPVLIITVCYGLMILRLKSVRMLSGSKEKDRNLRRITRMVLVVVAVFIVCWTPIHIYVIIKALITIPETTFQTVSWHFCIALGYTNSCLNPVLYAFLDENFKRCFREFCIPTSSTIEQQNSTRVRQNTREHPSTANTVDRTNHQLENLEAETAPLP
Experiment [2] deals with T1, Kappa-type opioid receptor (Homo sapiens, UniProt P41145). The class given is cell-based, CHO.
T1 sequence (P41145 whole entry): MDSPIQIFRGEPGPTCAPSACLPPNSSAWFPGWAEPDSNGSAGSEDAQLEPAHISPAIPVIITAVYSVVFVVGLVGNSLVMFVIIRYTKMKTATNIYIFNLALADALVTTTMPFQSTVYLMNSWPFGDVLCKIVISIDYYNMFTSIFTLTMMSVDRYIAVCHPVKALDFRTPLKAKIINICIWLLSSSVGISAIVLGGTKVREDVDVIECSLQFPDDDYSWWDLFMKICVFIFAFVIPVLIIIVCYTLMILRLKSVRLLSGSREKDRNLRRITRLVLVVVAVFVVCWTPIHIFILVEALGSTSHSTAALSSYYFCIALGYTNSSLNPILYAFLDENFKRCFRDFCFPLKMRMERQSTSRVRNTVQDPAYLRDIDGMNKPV
In experiment [3] the target is T2, Mu-type opioid receptor (Rattus norvegicus, UniProt P33535). The experiment in a line: Displacement of [3H]diprenorphine from rat MOR expressed in rat C6 cells after 1 hr by liquid scintillation counting analysis. The class given is cell-based. (In general: Displacement assays read how much labelled ligand stays bound in the presence of the test substance.)
T2 sequence (P33535 whole entry): as the sequence (P33535 whole entry) above
Experiment [4] addresses T3, Delta-type opioid receptor (Rattus norvegicus, UniProt P33533). Briefly: Displacement of [3H]diprenorphine from rat DOR expressed in rat C6 cells after 1 hr by liquid scintillation counting analysis. In kind it is cell-based.
The target of experiment [5] is T1, Kappa-type opioid receptor. In kind it is functional, cell-based, CHO.
The target of experiment [6] is T2, Mu-type opioid receptor. The experiment in a line: Agonist activity at rat MOR expressed in rat C6 cells assessed as stimulation of [35S]GTPgammaS binding after 1 hr by liquid scintillation counting analysis. In kind it is functional, cell-based.
Experiment [7] deals with T3, Delta-type opioid receptor. The experiment in a line: Agonist activity at rat DOR expressed in rat C6 cells assessed as stimulation of [35S]GTPgammaS binding after 1 hr by liquid scintillation counting analysis. In kind it is functional, cell-based. (GTPγS resists hydrolysis and so accumulates on activated G proteins.)
For experiment [8], the target named is T1, Kappa-type opioid receptor. The note with it: CHO, 10 uM.
Experiment [9] has as its target Delta-type opioid receptor (Rattus norvegicus) (UniProt P33533). The conditions noted are these: C6.
Experiment [10] has as its system Mus musculus. Briefly: Antinociceptive activity in C57BL/6 mouse assessed as tail withdrawal latency at 3.2 to 32 mg/kg, ip after 30 mins by warm water tail withdrawal assay in presence of opioid antagonist naltrexone. In kind it is functional, organism-based. In short, it runs like this: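 Male C57BL/6 mice pretreated ip with naltrexone 1 mg/kg, 30 min before testing. Cumulative ip dosing to totals of 3.2, 10 and 32 mg/kg at 30 min intervals, with latency read 30 min after each injection. Tail tip immersed in 50 °C water, 20 s cutoff.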

Experiment [11] concerns Mus musculus. The experiment in a line: Antinociceptive activity in C57BL/6 mouse assessed as duration of maximal activity at 10 mg/kg, ip by warm water tail withdrawal assay. The conditions noted are these: route intraperitoneal. In kind it is functional. In short, it runs like this:
(§1)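 Male C57BL/6 mice given a single ip dose of 10 mg/kg. Tail-withdrawal latency (50 °C water, 20 s cutoff) measured at varying times after dosing to build a time course.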

Experiment [12] relates to Mus musculus. The experiment in a line: Antinociceptive activity in ip dosed C57BL/6 mouse assessed as tail withdrawal latency after 30 mins by warm water tail withdrawal assay. The class given is functional.
The test system of experiment [13] is Mus musculus. The experiment in a line: Antinociceptive activity in C57BL/6 mouse assessed as increase in duration of maximal activity at 10 mg/kg, ip by warm water tail withdrawal assay. More on the design: dose 10 mg/kg. In kind it is functional, organism-based. In a few lines:
as §1

Experiment [14] concerns the target Delta-type opioid receptor (Rattus norvegicus) (UniProt P33533). Briefly: Agonist activity at rat DOR expressed in rat C6 cells assessed as stimulation of [35S]GTPgammaS binding at 10 uM after 1 hr by liquid scintillation counting analysis relative to DPDPE. The class given is functional, cell-based.

T3 sequence (P33533 whole entry): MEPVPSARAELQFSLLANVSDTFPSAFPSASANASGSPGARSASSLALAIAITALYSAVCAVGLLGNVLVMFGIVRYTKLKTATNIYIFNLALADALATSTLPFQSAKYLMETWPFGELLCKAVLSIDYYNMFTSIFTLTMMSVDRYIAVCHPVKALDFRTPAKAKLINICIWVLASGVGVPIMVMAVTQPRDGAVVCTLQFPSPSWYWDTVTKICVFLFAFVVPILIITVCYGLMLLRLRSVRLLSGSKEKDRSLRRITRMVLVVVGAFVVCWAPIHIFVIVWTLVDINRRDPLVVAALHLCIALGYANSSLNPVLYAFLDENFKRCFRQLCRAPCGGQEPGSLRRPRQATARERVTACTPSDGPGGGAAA
Delta-type opioid receptor (Rattus norvegicus), sequence (P33533 whole entry): as above

Regarding `Cc1cc(O)cc(C)c1C[C@H](N)C(=O)N[C@@H]1CCNc2ccc(CC3Cc4ccccc4C3)cc21`, the values for the Emax in experiment [1] and in experiment [8] were 86% and 38%, respectively. For the same molecule, the Ki in experiment [2] is 1.2 nM; at Mu-type opioid receptor [3], 0.16 nM; in experiment [4] it was 4.1 nM. Further, the figures for the EC50 (in experiment [5] (read-out: EC50); on Mu-type opioid receptor [6]; in experiment [7]) were 68 nM, 0.24 nM and “Not Active”, respectively.

On to `Cc1cc(O)cc(C)c1C[C@H](N)C(=O)N[C@@H]1CCNc2ccc(Cc3ccc4ccccc4c3)cc21`, for which, in experiment [1], the maximal response (Emax) worked out at 96%. Also, the Ki in [2] worked out at 54 nM; in experiment [4] it was 10 nM. The EC50 entry in [5] (cho) and in experiment [7] was “Not Active” in each case. The Ke in experiment [9] was 34.3 nM.

As for `Cc1cc(O)cc(C)c1C[C@H](N)C(=O)N[C@@H]1CCNc2ccc(CCc3ccccc3)cc21`, in [1], the maximum response (Emax) amounted to 45%. In addition, the 50% effective concentration (EC50) entry in [5] (cho) and in experiment [7] was “Not Active” throughout.

Consider `Cc1cc(O)cc(C)c1C[C@H](N)C(=O)N[C@@H]1CCNc2ccc(Cc3ccccc3)cc21`, for which, in the experiment on Mus musculus [10], the result was inactive. The Time with Mus musculus [11] was determined as 60 min. In addition, the Activity result in the experiment on Mus musculus [12] is “Dose-dependent effect”. The median effective dose (ED50) in the experiment with Mus musculus [12] (C57BL/6, Tail, 0.5 h) is 3 mg/kg.

For the molecule `CN1CC[C@]23c4c5ccc(O)c4O[C@H]2[C@@H](O)C=C[C@H]3[C@H]1C5`, in the experiment on Mus musculus [13], the outcome was Active.

In the case of `Cc1cc(O)cc(C)c1C[C@H](N)C(=O)N[C@@H]1CCNc2ccc(Cc3cccc4ccccc34)cc21`, the Emax was 15% in experiment [14] and 93% in experiment [1]. Further, the EC50 entry in experiment [5] (cho) is given as “Not Active”.
